Measurements from ChEMBL document CHEMBL2413051, “Antibacterial activity of quinoxalines, quinazolines, and 1,5-naphthyridines” (2013).
Converted amounts (≈) assume the structure as drawn. The source made the active and inactive calls. The calls are words filed in the database; no cut-off is given here.

Key:
Staphylococcus aureus [1] = experiment: microbe, parasite or virus in culture; assay type: functional; settings: ATCC 33591
Enterococcus faecalis [2] = experiment: microbe, parasite or virus in culture; assay type: functional; settings: ATCC 19433
Staphylococcus aureus [3] = experiment: microbe, parasite or virus in culture; assay type: functional; settings: 8325-4
[4] = molecular target: T1, Cell division protein FtsZ (Staphylococcus aureus) (UniProt P0A031); experiment: Stimulation of purified Staphylococcus aureus FtsZ polymerization at 40 ug/ml by microtiter plate based light-scattering assay in presence of 10 mM depolymerizing agent GDP
T1 sequence (whole entry): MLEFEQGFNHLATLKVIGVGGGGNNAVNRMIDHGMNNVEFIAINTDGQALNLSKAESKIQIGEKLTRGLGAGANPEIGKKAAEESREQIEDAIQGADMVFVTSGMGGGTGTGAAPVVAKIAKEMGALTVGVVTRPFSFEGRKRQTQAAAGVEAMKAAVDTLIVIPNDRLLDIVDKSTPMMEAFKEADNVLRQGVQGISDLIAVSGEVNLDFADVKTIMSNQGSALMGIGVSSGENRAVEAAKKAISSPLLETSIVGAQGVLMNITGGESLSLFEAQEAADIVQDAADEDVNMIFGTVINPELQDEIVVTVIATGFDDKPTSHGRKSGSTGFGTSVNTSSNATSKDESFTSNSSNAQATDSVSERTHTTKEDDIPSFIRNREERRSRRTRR

Enterococcus faecalis [5] = experiment: microbe, parasite or virus in culture; assay type: functional; settings: ATCC 51575
Staphylococcus aureus [6] = experiment: Bactericidal activity against methicillin-sensitive Staphylococcus aureus 8325-4; assay type: functional
Procedure, shortened: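 MBC against MSSA strain 8325-4, determined per a previously described method; paired MIC by CLSI broth microdilution, MIC being lowest concentration giving ≥90% growth inhibition.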

Staphylococcus aureus [7] = experiment: Bactericidal activity against methicillin-resistant Staphylococcus aureus ATCC 33591; assay type: functional
Staphylococcus aureus [8] = experiment: Ratio of MBC to MIC for methicillin-sensitive Staphylococcus aureus 8325-4; assay type: functional
Enterococcus faecalis [9] = experiment: Ratio of MBC to MIC for vancomycin-resistant Enterococcus faecalis ATCC 51575; assay type: functional
Procedure, shortened: (§1)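 Ratio of MBC to MIC, both in µg/mL. MIC was found by CLSI broth microdilution as the lowest concentration giving ≥90% growth inhibition. MBC was found by a previously described method. Per CLSI, a ratio of 1–2 is read as bactericidal and ≥8 as bacteriostatic.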

Enterococcus faecalis [10] = experiment: Bactericidal activity against vancomycin-resistant Enterococcus faecalis ATCC 51575; assay type: functional
Staphylococcus aureus [11] = experiment: Ratio of MBC to MIC for methicillin-resistant Staphylococcus aureus ATCC 33591; assay type: functional
Procedure, shortened: as §1

[12] = molecular target: T1, Cell division protein FtsZ (Staphylococcus aureus); experiment: Stimulation of purified Staphylococcus aureus FtsZ polymerization at 40 ug/ml by microtiter plate based light-scattering assay
[13] = molecular target: T1, Cell division protein FtsZ (Staphylococcus aureus); experiment: Stimulation of purified Staphylococcus aureus FtsZ polymerization at 80 ug/ml by microtiter plate based light-scattering assay

Compound | MIC (Staphylococcus aureus [1]) [µg/mL] | MIC (Enterococcus faecalis [2]) [µg/mL] | MIC (Staphylococcus aureus [3]) [µg/mL] | Activity [4] | MIC (Enterococcus faecalis [5]) [µg/mL] | MBC (Staphylococcus aureus [6]) [µg/mL] | MBC (Staphylococcus aureus [7]) [µg/mL] | Ratio (Staphylococcus aureus [8]) | Ratio (Enterococcus faecalis [9]) | MBC (Enterococcus faecalis [10]) [µg/mL] | Ratio (Staphylococcus aureus [11]) | Activity [12] | Activity [13]
c1ccc(-c2cnc3ccccc3n2)cc1 | > 64 | > 64 | > 64 | Active | > 64 | – | – | – | – | – | – | – | –
CN(C)[C@@H]1C(O)=C(C(N)=O)C(=O)[C@@]2(O)C(O)=C3C(=O)c4c(O)cccc4[C@@](C)(O)[C@H]3C[C@@H]12 [TETRACYCLINE] | 64 (≈ 144 µM) | 0.5 (≈ 1.13 µM) | 0.06 (≈ 0.135 µM) | – | > 64 | – | – | – | – | – | – | – | –
c1ccc(-c2cccc(-c3cnc4ccccc4n3)c2)cc1 | > 64 | > 64 | > 64 | Active | > 64 | – | – | – | – | – | – | – | –
CC(C)(C)c1cccc(-c2cnc3ccccc3n2)c1 | > 64 | > 64 | > 64 | Active | > 64 | – | – | – | – | – | – | – | –
CC(C)(C)c1ccc(-c2cc(C(=O)NCCN)cc(-c3cnc4ccccc4n3)c2)cc1 | 4 (≈ 9.42 µM) | 8 (≈ 18.8 µM) | 4 (≈ 9.42 µM) | Active | 8 (≈ 18.8 µM) | – | – | – | – | – | – | – | –
C[n+]1cc(-c2cc(C(=O)NCCO)cc(-c3ccc(C(C)(C)C)cc3)c2)nc2ccccc21.[I-] | 4 | 8 | 4 | Active | 8 | – | – | – | – | – | – | – | –
C[n+]1cc(-c2cc(C(N)=O)cc(-c3ccc(C(C)(C)C)cc3)c2)nc2ccccc21.[I-] | 2 | 4 | 2 | Active | 4 | – | – | – | – | – | – | – | –
CCC[C@@H]1C[C@@H](C(=O)N[C@@H]([C@H]2O[C@H](SC)[C@H](O)[C@@H](O)[C@H]2O)[C@H](C)Cl)N(C)C1 [CLINDAMYCIN] | > 64 | 2 (≈ 4.71 µM) | 0.03 (≈ 0.0706 µM) | – | > 64 | – | – | – | – | – | – | – | –
Fc1cccc(-c2cnc3ccccc3n2)c1 | > 64 | > 64 | > 64 | Active | > 64 | – | – | – | – | – | – | – | –
CC(=N)NCc1cccc2c(-c3ccc(C(C)(C)C)cc3)ncnc12 | 64 (≈ 193 µM) | 64 (≈ 193 µM) | 32 (≈ 96.3 µM) | Active | 64 (≈ 193 µM) | – | – | – | – | – | – | – | –
COC(=O)c1cc(-c2ccc(C(C)(C)C)cc2)cc(-c2c[n+](C)c3ccccc3n2)c1.[I-] | 1 | 4 | 1 | Active | 4 | – | – | – | – | – | – | – | –
CN[C@H](CC(C)C)C(=O)N[C@H]1C(=O)N[C@@H](CC(N)=O)C(=O)N[C@H]2C(=O)N[C@H]3C(=O)N[C@H](C(=O)N[C@H](C(=O)O)c4cc(O)cc(O)c4-c4cc3ccc4O)[C@H](O)c3ccc(c(Cl)c3)Oc3cc2cc(c3O[C@@H]2O[C@H](CO)[C@@H](O)[C@H](O)[C@H]2O[C@H]2C[C@](C)(N)[C@H](O)[C@H](C)O2)Oc2ccc(cc2Cl)[C@H]1O [VANCOMYCIN] | – | 1 (≈ 0.69 µM) | – | – | > 64 | 1 (≈ 0.69 µM) | 4 (≈ 2.76 µM) | – | – | – | – | – | –
CC(C)(C)c1ccc(-c2cnc3c(CNC(=N)N)cccc3n2)cc1 | 4 (≈ 12 µM) | 8 (≈ 24 µM) | 4 (≈ 12 µM) | Active | 16 (≈ 48 µM) | 4 (≈ 12 µM) | 8 (≈ 24 µM) | 1 | 1 | 16 (≈ 48 µM) | 2 | Active | –
C[n+]1cc(-c2cccc(F)c2)nc2ccccc21.[I-] | 4 | 32 | 2 | Active | 32 | – | – | – | – | – | – | – | –
C[n+]1cc(-c2cccc(-c3ccccc3)c2)nc2ccccc21.[I-] | 0.5 | 8 | 0.5 | Active | 8 | 4 | 4 | 8 | 8 | 64 | – | inactive | –
Cc1onc(-c2ccccc2)c1C(=O)N[C@@H]1C(=O)N2[C@@H]1SC(C)(C)[C@@H]2C(=O)O [OXACILLIN] | > 64 | 8 (≈ 19.9 µM) | 0.06 (≈ 0.149 µM) | – | > 64 | – | – | – | – | – | – | – | –

Compound | MIC (Staphylococcus aureus [1]) [µg/mL] | MIC (Enterococcus faecalis [2]) [µg/mL] | MIC (Staphylococcus aureus [3]) [µg/mL] | Activity [4] | MIC (Enterococcus faecalis [5]) [µg/mL] | MBC (Staphylococcus aureus [6]) [µg/mL] | MBC (Staphylococcus aureus [7]) [µg/mL] | Ratio (Staphylococcus aureus [8]) | Ratio (Enterococcus faecalis [9]) | MBC (Enterococcus faecalis [10]) [µg/mL] | Ratio (Staphylococcus aureus [11]) | Activity [12] | Activity [13]
CC(C)(C)c1ccc(-c2ccnc3c(CNC(=N)N)ccnc23)cc1 | 8 (≈ 24 µM) | 32 (≈ 96 µM) | 8 (≈ 24 µM) | Active | 64 (≈ 192 µM) | 8 (≈ 24 µM) | 16 (≈ 48 µM) | 1 | 1 | 64 (≈ 192 µM) | 2 | – | Active
CC(C)(C)c1ccc(-c2cc(C(=O)NCCO)cc(-c3cnc4ccccc4n3)c2)cc1 | > 64 | > 64 | > 64 | Active | > 64 | – | – | – | – | – | – | – | –
c1ccc2nccnc2c1 [QUINOXALINE] | > 64 | > 64 | > 64 | Active | > 64 | – | – | – | – | – | – | – | –
CC(C)(C)c1ccc(-c2cccc3c(CNC(=N)N)ncnc23)cc1 | 64 (≈ 192 µM) | > 64 | 16 (≈ 48 µM) | Active | > 64 | – | – | – | – | – | – | – | –
COC(=O)c1cc(-c2ccc(C(C)(C)C)cc2)cc(-c2cnc3ccccc3n2)c1 | > 64 | > 64 | > 64 | Active | > 64 | – | – | – | – | – | – | – | –
CC(C)(C)c1ccc(-c2ncnc3c(CN)cccc23)cc1 | 64 (≈ 220 µM) | 64 (≈ 220 µM) | 32 (≈ 110 µM) | Active | 64 (≈ 220 µM) | – | – | – | – | – | – | – | –
C[n+]1cc(-c2ccc(C(C)(C)C)cc2)nc2ccccc21.[I-] | 1 | 16 | 0.5 | Active | 16 | 8 | 16 | 16 | 4 | 64 | – | – | –
C[n+]1cc(-c2ccccc2)nc2ccccc21.[I-] | 8 | 32 | 4 | Active | > 64 | – | – | – | – | – | – | – | –
CC(C)(C)c1ccc(-c2cc(C(N)=O)cc(-c3cnc4ccccc4n3)c2)cc1 | > 64 | > 64 | > 64 | Active | > 64 | – | – | – | – | – | – | – | –
CC(C)(C)c1ccc(-c2ncnc3c(CNC(=N)N)cccc23)cc1 | 8 (≈ 24 µM) | 32 (≈ 96 µM) | 4 (≈ 12 µM) | Active | 32 (≈ 96 µM) | 8 (≈ 24 µM) | 16 (≈ 48 µM) | 2 | 2 | 64 (≈ 192 µM) | – | – | Active
CC[C@H]1OC(=O)[C@H](C)[C@@H](O[C@H]2C[C@@](C)(OC)[C@@H](O)[C@H](C)O2)[C@H](C)[C@@H](O[C@@H]2O[C@H](C)C[C@H](N(C)C)[C@H]2O)[C@](C)(O)C[C@@H](C)C(=O)[C@H](C)[C@@H](O)[C@]1(C)O [ERYTHROMYCIN] | > 64 | 1 (≈ 1.36 µM) | 0.13 (≈ 0.177 µM) | – | > 64 | 32 (≈ 43.6 µM) | – | – | – | – | – | – | –
C[n+]1cc(-c2cccc(C(C)(C)C)c2)nc2ccccc21.[I-] | 2 | 8 | 2 | Active | 16 | 16 | 16 | 8 | 4 | 64 | – | inactive | –
CC(C)(C)c1ccc(-c2cnc3ccccc3n2)cc1 | > 64 | > 64 | > 64 | Active | > 64 | – | – | – | – | – | – | – | –
CC(C)(C)c1cccc(-c2cnc3c(CNC(=N)N)cccc3n2)c1 | 4 (≈ 12 µM) | 8 (≈ 24 µM) | 4 (≈ 12 µM) | Active | 16 (≈ 48 µM) | 4 (≈ 12 µM) | 8 (≈ 24 µM) | 1 | 2 | 32 (≈ 96 µM) | 2 | Active | –
C[n+]1ccnc2ccccc21.[I-] | > 64 | > 64 | 32 | Active | > 64 | – | – | – | – | – | – | – | –
CC(C)(C)c1ccc(-c2ccnc3c(CN)ccnc23)cc1 | > 64 | > 64 | > 64 | Active | > 64 | – | – | – | – | – | – | – | –
